Reference: ChEMBL document CHEMBL4145462, “Nitrogen-containing ecdysteroid derivatives vs. multi-drug resistance in cancer: Preparation and antitumor activity of oximes, oxime ethers and a lactam” (Eur J Med Chem, 2018)

Legend:
[1] = Synergistic cytotoxicity against mouse L5178 cells expressing human ABCB1 assessed as combination index at ED90 using 30:1 test compound to doxorubicin ratio after 48 hrs by MTT-based checkerboard microplate method; assay type: functional
Method in brief: (§1)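 Checkerboard microplate combinations of compound with doxorubicin at constant molar ratios. 5 × 10^4 cells/well in McCoy's 5A, 48 h at 37°C, 5% CO2. MTT added to 0.5 mg/mL final for 4 h, SDS/HCl overnight, OD read at 540 and 630 nm. Combination indices derived per ratio for 50%, 75% and 90% growth inhibition by median-effect analysis.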

[2] = Synergistic cytotoxicity against mouse L5178 cells expressing human ABCB1 assessed as combination index at ED50 using 3.75:1 test compound to doxorubicin ratio after 48 hrs by MTT-based checkerboard microplate method; assay type: functional; method in brief: as §1
[3] = Synergistic cytotoxicity against mouse L5178 cells assessed as combination index at ED50 using 75:1 test compound to doxorubicin ratio after 48 hrs by MTT-based checkerboard microplate method; assay type: functional; method in brief: as §1
[4] = Synergistic cytotoxicity against mouse L5178 cells expressing human ABCB1 assessed as combination index at ED90 using 60:1 test compound to doxorubicin ratio after 48 hrs by MTT-based checkerboard microplate method; assay type: functional; method in brief: as §1
[5] = Synergistic cytotoxicity against mouse L5178 cells expressing human ABCB1 assessed as combination index at ED75 using 3.75:1 test compound to doxorubicin ratio after 48 hrs by MTT-based checkerboard microplate method; assay type: functional; method in brief: as §1
[6] = Synergistic cytotoxicity against mouse L5178 cells assessed as combination index at ED50 using 150:1 test compound to doxorubicin ratio after 48 hrs by MTT-based checkerboard microplate method; assay type: functional; method in brief: as §1
[7] = Synergistic cytotoxicity against mouse L5178 cells assessed as combination index at ED90 using 75:1 test compound to doxorubicin ratio after 48 hrs by MTT-based checkerboard microplate method; assay type: functional; method in brief: as §1
[8] = Synergistic cytotoxicity against mouse L5178 cells expressing human ABCB1 assessed as combination index at ED50 using 60:1 test compound to doxorubicin ratio after 48 hrs by MTT-based checkerboard microplate method; assay type: functional; method in brief: as §1
[9] = target: T1, ABCB1 (P-glycoprotein) (Homo sapiens, UniProt P08183); assay: Inhibition of human ABCB1 expressed in mouse L5178 cells assessed as increase in rhodamine-123 accumulation at 20 uM after 10 mins by flow cytometric analysis relative to control; assay type: cell-based; settings: mouse L5178 cells expressing human ABCB1, probe rhodamine-123
Method in brief: (§2)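 Cells at 2 × 10^6/mL were preincubated 10 min with compound. Rhodamine 123 then added to 5.2 µM final, 20 min at 37 °C. Cells washed twice in PBS, resuspended and read by flow cytometry. Percent inhibition was scaled between MDR-cell accumulation (0%) and parental L5178 accumulation (100%). Controls: 100 nM tariquidar (positive) and 2% DMSO (negative).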

[10] = Synergistic cytotoxicity against mouse L5178 cells assessed as combination index at ED75 using 37.5:1 test compound to doxorubicin ratio after 48 hrs by MTT-based checkerboard microplate method; assay type: functional; method in brief: as §1
[11] = Synergistic cytotoxicity against mouse L5178 cells expressing human ABCB1 assessed as combination index at ED90 using 7.5:1 test compound to doxorubicin ratio after 48 hrs by MTT-based checkerboard microplate method; assay type: functional; method in brief: as §1
[12] = Synergistic cytotoxicity against mouse L5178 cells expressing human ABCB1 assessed as combination index at ED50 using 30:1 test compound to doxorubicin ratio after 48 hrs by MTT-based checkerboard microplate method; assay type: functional; method in brief: as §1
[13] = Synergistic cytotoxicity against mouse L5178 cells assessed as combination index at ED75 using 600:1 test compound to doxorubicin ratio after 48 hrs by MTT-based checkerboard microplate method; assay type: functional; method in brief: as §1
[14] = Synergistic cytotoxicity against mouse L5178 cells assessed as combination index at ED50 using 37.5:1 test compound to doxorubicin ratio after 48 hrs by MTT-based checkerboard microplate method; assay type: functional; method in brief: as §1
[15] = Synergistic cytotoxicity against mouse L5178 cells assessed as combination index at ED90 using 300:1 test compound to doxorubicin ratio after 48 hrs by MTT-based checkerboard microplate method; assay type: functional; method in brief: as §1
[16] = Synergistic cytotoxicity against mouse L5178 cells assessed as combination index at ED90 using 37.5:1 test compound to doxorubicin ratio after 48 hrs by MTT-based checkerboard microplate method; assay type: functional; method in brief: as §1
[17] = Synergistic cytotoxicity against mouse L5178 cells expressing human ABCB1 assessed as combination index at ED50 using 7.5:1 test compound to doxorubicin ratio after 48 hrs by MTT-based checkerboard microplate method; assay type: functional; method in brief: as §1
[18] = Synergistic cytotoxicity against mouse L5178 cells assessed as combination index at ED90 using 600:1 test compound to doxorubicin ratio after 48 hrs by MTT-based checkerboard microplate method; assay type: functional; method in brief: as §1
[19] = target: T1, ABCB1 (P-glycoprotein); assay: Inhibition of human ABCB1 expressed in mouse L5178 cells assessed as increase in rhodamine-123 accumulation at 2 uM after 10 mins by flow cytometric analysis relative to control; assay type: cell-based; settings: mouse L5178 cells expressing human ABCB1, probe rhodamine-123; method in brief: as §2
[20] = Cytotoxicity against mouse L5178 cells after 48 hrs by MTT assay; assay type: functional, cell-based; settings: L5178, 48 h
Method in brief: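 Parental mouse lymphoma L5178 and the MDR line made by pHa MDR1/A retrovirus transfection, selected with 60 µg/L colchicine. Grown in McCoy's 5A with horse serum at 37°C, 5% CO2. 5 x 10^4 cells/well, serial compound dilutions, 48 h. MTT added to 0.5 mg/mL final for 4 h, then 10% SDS in 0.01 M HCl overnight, OD read at 540 and 630 nm. IC50 taken as median cytotoxic activity (Dm) from control lanes of checkerboard plates, n=2.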

[21] = Synergistic cytotoxicity against mouse L5178 cells expressing human ABCB1 assessed as combination index at ED75 using 7.5:1 test compound to doxorubicin ratio after 48 hrs by MTT-based checkerboard microplate method; assay type: functional; method in brief: as §1
[22] = Synergistic cytotoxicity against mouse L5178 cells expressing human ABCB1 assessed as combination index at ED90 using 3.75:1 test compound to doxorubicin ratio after 48 hrs by MTT-based checkerboard microplate method; assay type: functional; method in brief: as §1
[23] = Synergistic cytotoxicity against mouse L5178 cells assessed as combination index at ED50 using 600:1 test compound to doxorubicin ratio after 48 hrs by MTT-based checkerboard microplate method; assay type: functional; method in brief: as §1
[24] = tested on: MDA-MB-231; assay: Antiproliferative activity against human MDA-MB-231 cells after 72 hrs by MTT assay; assay type: functional, cell-based; settings: MDA-MB-231, 72 h
Method in brief: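 Cells grown in MEM with 10% FCS, 1% non-essential amino acids and 1% penicillin-streptomycin. Seeded at 5000 cells/well, exposed to 0.1–30.0 µM compound for 72 h. MTT (5 mg/ml solution) was then added for 4 h, formazan dissolved in DMSO, and absorbance read at 545 nm. Cisplatin served as positive control. IC50 came from sigmoidal dose–response fits (log inhibitor vs normalized response, variable slope).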

[25] = Synergistic cytotoxicity against mouse L5178 cells expressing human ABCB1 assessed as combination index at ED75 using 15:1 test compound to doxorubicin ratio after 48 hrs by MTT-based checkerboard microplate method; assay type: functional; method in brief: as §1
[26] = Synergistic cytotoxicity against mouse L5178 cells assessed as combination index at ED75 using 150:1 test compound to doxorubicin ratio after 48 hrs by MTT-based checkerboard microplate method; assay type: functional; method in brief: as §1
[27] = Synergistic cytotoxicity against mouse L5178 cells expressing human ABCB1 assessed as combination index at ED90 using 15:1 test compound to doxorubicin ratio after 48 hrs by MTT-based checkerboard microplate method; assay type: functional; method in brief: as §1

T1 sequence (P08183 whole entry): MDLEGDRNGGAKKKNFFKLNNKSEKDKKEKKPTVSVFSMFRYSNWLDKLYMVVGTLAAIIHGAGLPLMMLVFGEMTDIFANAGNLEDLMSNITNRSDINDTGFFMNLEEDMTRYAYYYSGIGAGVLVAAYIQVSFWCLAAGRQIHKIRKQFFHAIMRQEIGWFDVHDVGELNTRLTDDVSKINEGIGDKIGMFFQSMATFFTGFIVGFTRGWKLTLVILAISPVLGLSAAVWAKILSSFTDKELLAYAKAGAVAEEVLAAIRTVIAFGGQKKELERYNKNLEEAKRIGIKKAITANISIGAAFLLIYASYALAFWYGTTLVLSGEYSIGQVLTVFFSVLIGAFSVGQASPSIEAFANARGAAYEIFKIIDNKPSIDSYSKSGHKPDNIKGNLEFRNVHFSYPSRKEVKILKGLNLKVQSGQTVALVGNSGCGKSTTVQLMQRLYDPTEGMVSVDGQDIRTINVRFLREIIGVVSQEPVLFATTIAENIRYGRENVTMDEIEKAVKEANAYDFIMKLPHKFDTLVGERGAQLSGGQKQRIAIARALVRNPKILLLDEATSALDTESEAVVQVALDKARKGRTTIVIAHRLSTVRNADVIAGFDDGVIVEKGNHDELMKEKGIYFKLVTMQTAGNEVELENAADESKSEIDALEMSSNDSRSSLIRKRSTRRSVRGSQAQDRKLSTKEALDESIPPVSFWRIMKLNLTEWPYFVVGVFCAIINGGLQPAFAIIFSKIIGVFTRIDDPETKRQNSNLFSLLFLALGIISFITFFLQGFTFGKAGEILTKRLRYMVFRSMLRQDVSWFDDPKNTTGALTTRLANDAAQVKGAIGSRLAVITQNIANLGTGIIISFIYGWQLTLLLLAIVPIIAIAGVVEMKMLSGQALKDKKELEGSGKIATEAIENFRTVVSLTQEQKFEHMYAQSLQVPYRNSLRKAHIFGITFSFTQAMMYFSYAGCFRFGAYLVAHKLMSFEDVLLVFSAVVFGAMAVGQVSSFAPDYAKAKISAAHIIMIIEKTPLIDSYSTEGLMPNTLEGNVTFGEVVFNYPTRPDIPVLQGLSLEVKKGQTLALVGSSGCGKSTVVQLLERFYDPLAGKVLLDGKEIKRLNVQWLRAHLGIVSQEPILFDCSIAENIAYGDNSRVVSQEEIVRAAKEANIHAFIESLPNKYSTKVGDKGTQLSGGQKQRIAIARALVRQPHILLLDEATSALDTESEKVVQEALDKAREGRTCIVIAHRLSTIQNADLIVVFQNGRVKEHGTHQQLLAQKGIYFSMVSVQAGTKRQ

SMILES | CI [1] | CI [2] | CI [3] | CI [5] | CI [6] | CI [7] | inhibition at 10 min, 20 µM [9] | CI [10] | CI [11] | CI [12] | CI [14] | CI [15] | CI [16] | CI [17] | inhibition at 10 min, 2 µM [19] | IC50 [20] | CI [21] | CI [22] | IC50 [24] | CI [25] | also measured
CC(C)(O)CC[C@H]1OC(C)(C)O[C@]1(C)[C@H]1CC=C2C3=C/C(=N/OC(C)(C)C)[C@@H]4C[C@H]5OC(C)(C)O[C@H]5C[C@]4(C)[C@H]3CC[C@@]21C | 0.31 | 0.42 | 0.82 | 0.29 | 0.34 | 0.55 | 78.8% | 0.59 | 0.23 | 0.34 | 0.53 | 1.07 | 0.66 | 0.34 | 59% | 63.2 µM | 0.26 | 0.23 | 15.7 µM | 0.32 | CI [4]: 0.53; CI [8]: 0.47; CI [13]: 0.91; CI [18]: 0.94; CI [23]: 0.88; CI [26]: 0.63; CI [27]: 0.33
C=CCO/N=C1/C=C2[C@H](CC[C@]3(C)[C@@H]([C@@]4(C)OC(C)(C)O[C@@H]4CCC(C)(C)O)CC[C@@]23O)[C@@]2(C)C[C@@H]3OC(C)(C)O[C@@H]3C[C@@H]12 | 0.25 | 0.23 | 0.7 | 0.19 | 0.17 | 1.03 | 81.8% | 1.11 | 0.19 | 0.21 | 1.08 | 1.55 | 1.2 | 0.2 | 24.2% | 36.7 µM | 0.19 | 0.16 | 26.9 µM | 0.16 | CI [4]: 0.35; CI [8]: 0.31; CI [26]: 0.99; CI [27]: 0.17
CC(C)(O)CC[C@H]1OC(C)(C)O[C@]1(C)[C@H]1CC=C2C3=C/C(=N\OC(C)(C)C)[C@@H]4C[C@H]5OC(C)(C)O[C@H]5C[C@]4(C)[C@H]3CC[C@@]21C | 0.41 | 0.31 | 1.31 | 0.26 | 0.28 | 0.83 | 94% | 0.85 | 0.23 | 0.36 | 1.16 | 1.02 | 0.64 | 0.27 | 67.5% | 63.8 µM | 0.24 | 0.24 | 16.9 µM | 0.27 | CI [4]: 0.64; CI [8]: 0.51; CI [13]: 0.89; CI [18]: 0.98; CI [23]: 0.83; CI [26]: 0.85; CI [27]: 0.28
CO/N=C1/C=C2C3=CC[C@H]([C@@]4(C)OC(C)(C)O[C@@H]4CCC(C)(C)O)[C@@]3(C)CC[C@@H]2[C@@]2(C)C[C@@H]3OC(C)(C)O[C@@H]3C[C@@H]12 | 0.24 | 0.2 | 0.69 | 0.17 | 0.18 | 0.39 | 106% | 0.47 | 0.15 | 0.21 | 0.77 | 0.87 | 0.31 | 0.17 | 33.4% | 46 µM | 0.16 | 0.14 | 26 µM | 0.17 | CI [4]: 0.36; CI [8]: 0.33; CI [13]: 1.2; CI [18]: 1.3; CI [23]: 1.14; CI [26]: 0.67; CI [27]: 0.16
CCO/N=C1/C=C2[C@H](CC[C@]3(C)[C@@H]([C@@]4(C)OC(C)(C)O[C@@H]4CCC(C)(C)O)CC[C@@]23O)[C@@]2(C)C[C@@H]3OC(C)(C)O[C@@H]3C[C@@H]12 | 0.26 | 0.27 | 0.58 | 0.16 | 0.18 | 0.58 | 75% | 0.52 | 0.17 | 0.23 | 0.63 | 0.98 | 0.45 | 0.19 | 19% | 37.3 µM | 0.16 | 0.13 | 25.1 µM | 0.17 | CI [13]: 0.83; CI [18]: 0.94; CI [23]: 0.75; CI [26]: 0.67; CI [27]: 0.19
CCO/N=C1/C=C2C3=CC[C@H]([C@@]4(C)OC(C)(C)O[C@@H]4CCC(C)(C)O)[C@@]3(C)CC[C@@H]2[C@@]2(C)C[C@@H]3OC(C)(C)O[C@@H]3C[C@@H]12 | 0.2 | 0.25 | 0.49 | 0.14 | 0.21 | 0.52 | 108% | 0.66 | 0.11 | 0.22 | 0.72 | 0.74 | 0.6 | 0.21 | 56.4% | 53.2 µM | 0.14 | 0.1 | 26 µM | 0.18 | CI [4]: 0.37; CI [8]: 0.36; CI [13]: 1.1; CI [18]: 1; CI [23]: 1.21; CI [26]: 0.48; CI [27]: 0.18
